SMILES strings stand for the structures.

In series [1] the target is Free fatty acid receptor 1 (Homo sapiens) (UniProt O14842). Kind of series: Agonist activity at human FFA1 receptor expressed in CHO cells assessed as intracellular calcium influx at 100 nM measured for 90 sec by Fluo-4-AM dye based FLIPR assay relative to control. It is filed as functional, cell-based. In outline: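 CHO cells stably expressing human FFA1 (NM_005303), 15 K cells/well, grown 12 h at 37 °C in 5% CO2, then HBSS wash. Ca2+ signal read by FLIPR for 90 s after addition. Activity = (test − vehicle)/(10 µM γ-linolenic acid − vehicle) × 100; mean of three independent experiments.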
(A change in cytosolic calcium serves as a functional read-out for many receptors and channels.)

Series [2] is described as follows: 1-octanol-phosphate buffer distribution coefficient, log D of compound at 100 uM at pH 7.4 after 24 hrs by HPLC based shake flask method. It is filed as physicochemical. The gist of the method:
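Final concentration 100 µM, diluted from 10 mM DMSO stock, in 1:1 0.01 M phosphate buffer pH 7.4 and 1-octanol. Shaken 700 rpm for 24 h, then 1 h phase separation. Octanol phase diluted ×10 before HPLC, buffer phase injected directly, each in duplicate. LogD = octanol/buffer peak area at 254 nm, corrected with two calibration points; three independent experiments.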

The test system of series [3] is Mus musculus. Description: Hypoglycemic effect in normal ICR mouse assessed as decrease in blood glucose AUC (0 to 2 hrs) at 50 mg/kg, po administered as single dose 30 mins prior to glucose challenge by OGTT relative to control. It is filed as functional. Also noted: scale not given: the % may be the effect or the level left. In outline: (§1)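 Ten-week-old male ICR mice, fasted 12 h, randomized n = 6 per group. Single oral dose in 0.5% CMC given 30 min before oral glucose 3 g/kg. Tail-vein blood glucose measured by test strips at −30, 0, 15, 30, 45, 60 and 120 min; AUC0-2h calculated; mean ± SEM, Student's t-test vs vehicle.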

Series [4] concerns Mus musculus. Kind of series: Hypoglycemic effect in normal ICR mouse assessed as decrease in plasma glucose level at 50 mg/kg, po administered as single dose 30 mins prior to glucose challenge by OGTT relative to control. Type of series: functional, organism-based. Particulars: TDE = time-dependent effect. The gist of the method: as §1
The subject of series [5] is Mus musculus. Kind of series: Hypoglycemic effect in fasting STZ-induced type-2 diabetic C57BL/6 mouse assessed as decrease in blood glucose AUC (0 to 2 hrs) at 20 mg/kg, po administered as single dose 30 mins prior to glucose challenge measured by OGTT relative to control. Type of series: functional. Also noted: scale not given: the % may be the effect or the level left. The gist of the method:
(§2)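 Male C57BL/6 mice on high-fat diet (45% kcal fat) for 4 weeks, then STZ 80 mg/kg i.p., then high-fat diet another 4 weeks. Fasting glucose ≥11.1 mmol/L taken as diabetic. Fasted 12 h, n = 6 per group. Oral dose in 0.5% CMC 30 min before oral glucose 2 g/kg. Tail-vein glucose by test strips at −30, 0, 15, 30, 45, 60 and 120 min; AUC0-2h; mean ± SEM.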

Series [6] concerns Mus musculus. Kind of series: Hypoglycemic effect in fasting STZ-induced type-2 diabetic C57BL/6 mouse assessed as decrease in blood glucose AUC (0 to 2 hrs) at 50 mg/kg, po administered as single dose 30 mins prior to glucose challenge by OGTT relative to control. It is filed as functional. Set-up: scale not given: the % may be the effect or the level left. In outline:
as §2

Chain of Free fatty acid receptor 1 (Homo sapiens) (O14842 whole entry): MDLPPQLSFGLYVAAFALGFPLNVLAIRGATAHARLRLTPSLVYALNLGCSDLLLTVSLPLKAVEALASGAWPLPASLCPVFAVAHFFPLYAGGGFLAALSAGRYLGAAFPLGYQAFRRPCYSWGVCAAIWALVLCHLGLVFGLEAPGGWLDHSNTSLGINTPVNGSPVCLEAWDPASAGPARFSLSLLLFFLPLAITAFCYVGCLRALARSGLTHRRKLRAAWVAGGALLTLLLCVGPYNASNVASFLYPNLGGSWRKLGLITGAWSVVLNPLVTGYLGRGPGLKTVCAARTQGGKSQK

`Cc1ccc(Cl)cc1-n1cc(COc2ccc3c(c2)OCC3CC(=O)O)nn1` (stereo unspecified): the Activity in series [1] was 33.8%; in the series with Mus musculus [3], 16.8%; with Mus musculus [4], “Tde”. In series [2], this compound gave a logD at 24 h, 100 µM of 2.08.

`COc1ccccc1-n1cc(COc2ccc(OCC(=O)O)c(F)c2)nn1`: the Activity in series [1] worked out at 14.6%.

In the case of `O=C(O)CC1COc2cc(OCc3cn(-c4ccc(OCc5ccccc5)cc4)nn3)ccc21` (stereo unspecified), in series [1], the Activity was determined as 3.67%.

For the compound `O=C(O)COc1ccc(OCc2cn(-c3ccccc3)nn2)cc1`, the Activity in series [1] was 0.64%.

Regarding `O=C(O)CC1COc2cc(OCc3cn(-c4ccccc4F)nn3)ccc21` (stereo unspecified), the Activity in series [1] came out at 6.69%.

Consider `CCOc1ccc(-n2cc(COc3ccc(OCC(=O)O)c(F)c3)nn2)cc1`, for which, in series [1], the Activity was 7.62%.

Regarding `O=C(O)COc1ccc(OCc2cn(-c3ccccc3)nn2)cc1F`, in series [1], the Activity was 5.83%. Further, the logD at 24 h, 100 µM in series [2] is -0.23.

Regarding `O=C(O)CC1COc2cc(OCc3cn(-c4ccccc4Cl)nn3)ccc21` (stereo unspecified), in series [1], the Activity turned out to be 9.34%.

For the compound `O=C(O)CC1COc2cc(OCc3cn(-c4cccc(Cl)c4)nn3)ccc21` (stereo unspecified), in series [1], the Activity was determined as 22.8%. Besides, the logD at 24 h, 100 µM in series [2] was 1.09.

For `Cc1ccc(-n2cc(COc3ccc(OCC(=O)O)cc3)nn2)cc1`, the Activity in series [1] is 16.4%. The logD at 24 h, 100 µM in series [2] was found to be 0.89.

With `Cc1cc(OCCCS(C)(=O)=O)cc(C)c1-c1cccc(COc2ccc3c(c2)OC[C@H]3CC(=O)O)c1` [FASIGLIFAM], the Activity with Mus musculus [5] was 32.5%.

Consider `O=C(O)COc1ccc(OCc2cn(-c3ccc(F)cc3)nn2)cc1F`, for which the Activity in series [1] worked out at 20.4%. Also, in series [2], the logD at 24 h, 100 µM is 0.92.

As to `O=C(O)CC1COc2cc(OCc3cn(-c4ccccc4)nn3)ccc21` (stereo unspecified), in series [1], the Activity was found to be 0.76%.

On to `O=C(O)COc1ccc(OCc2cn(-c3ccc(Cl)cc3)nn2)cc1`, for which the Activity in series [1] was determined as 19.4%.

Turning to `O=C(O)COc1ccc(OCc2cn(-c3ccc(Cl)cc3)nn2)cc1F`, the Activity is 26.1% in series [1] and “Tde” in the series on Mus musculus [4]. Besides, in series [2], the logD at 24 h, 100 µM was found to be 1.37.

As to `Cc1cccc(-n2cc(COc3ccc(OCC(=O)O)cc3)nn2)c1`, in series [1], the Activity amounted to 11.8%.

As for `O=C(O)COc1ccc(OCc2cn(-c3ccc(F)cc3)nn2)cc1`, in series [1], the Activity stood at 13.8%.

On to `COc1cccc(-n2cc(COc3ccc(OCC(=O)O)c(F)c3)nn2)c1`, for which the Activity in series [1] is 24.4%; in the series with Mus musculus [4] it was “Tde”. The logD at 24 h, 100 µM in series [2] is 0.52.

Turning to `O=C(O)COc1ccc(OCc2cn(-c3ccccc3Cl)nn2)cc1F`, the Activity in series [1] was 11.3%.

Turning to `O=C(O)COc1ccc(OCc2cn(-c3cccc(Cl)c3)nn2)cc1F`, the Activity in series [1] turned out to be 22.7%.

In the case of `O=C(O)CC1COc2cc(OCc3cn(-c4c(Cl)cccc4Cl)nn3)ccc21` (stereo unspecified), the Activity in series [1] is 21.7%. Moreover, in series [2], the log distribution coefficient (logD) at 24 h, 100 µM worked out at 1.96.

For the compound `O=C(O)COc1ccc(OCc2cn(-c3c(Cl)cccc3Cl)nn2)cc1F`, the Activity was 29.7% in series [1], 17.7% in the series on Mus musculus [3] and “Tde” with Mus musculus [4]. In series [2], the logD at 24 h, 100 µM stood at 2.16.

On to `CC(C)(C)c1ccc(-n2cc(COc3ccc(OCC(=O)O)c(F)c3)nn2)cc1`, for which, in series [1], the Activity turned out to be 4.53%.

On to `COc1cccc(-n2cc(COc3ccc4c(c3)OCC4CC(=O)O)nn2)c1` (stereo unspecified), for which, in series [1], the Activity is 19.4%.

As for `Cc1ccc(Cl)cc1-n1cc(COc2ccc(OCC(=O)O)c(F)c2)nn1`, the Activity in series [1] was 36.1%; in the series on Mus musculus [3], 21.4%; in the series on Mus musculus [6], 14.2%; in the series on Mus musculus [4], “Tde”. The logD at 24 h, 100 µM in series [2] worked out at 1.95.

With `O=C(O)CC1COc2cc(OCc3cn(-c4ccc(Cl)cc4)nn3)ccc21` (stereo unspecified), the Activity was 24.7% in series [1] and “Tde” in the series with Mus musculus [4].

The term logD denotes the decadic logarithm of the distribution of all forms, ionised or not, between an organic phase and buffer at a given pH.

Source of the values: ChEMBL document CHEMBL4428117, “Discovery of novel free fatty acid receptor 1 agonists bearing triazole core via click chemistry” (Bioorg Med Chem, 2016).
